NF-kB expr up = activators of NF-kB expression in neurons, primary screen, cell-based, HTS | human neuronal cells, NF-kB reporter expression; hits give high values | fold change at 12.5 µM | actives 1.6% (n = 190,000) | AID 1239, 2008; in the data active means fold change above about 3.3
STAT1 blocker = STAT1 signaling inhibitors, primary screen, cell-based, HTS, luciferase reporter; NIH 3T3 STAT1-luciferase reporter, IFN-gamma, luminescence; inhibition, % at 5.5 µM; actives 0.35% (n = 200,000);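 active means inhibition above a set limit, the mean inhibition across all tested compounds plus 3 SD, cut at about 34% in these data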;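 further: 0% = IFN-gamma with DMSO and 100% = IFN-gamma with 300 µM nifuroxazide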
STAT3 inh-1 = IL-6 driven STAT3 reporter inhibitors, primary screen, U3A cells, luciferase, luminescence, MLSCN library. actives 0.89% (n = 190,000). AID 862, 2007. IL-6 STAT3-luciferase reporter; host cell line lacks STAT1. inhibition, % at 5.5 µM;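 active means inhibition above the mean inhibition across all screened compounds plus 3 SD, cut at about 44% in these data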;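 further: 0% = DMSO only wells and 100% = 100 µM nifuroxazide control wells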
STAT3 activator = IL-6 driven STAT3 reporter potentiators, primary screen, U3A cells, luciferase, luminescence, MLSCN library; IL-6 STAT3-luciferase reporter; 100% = signal with IL-6 EC80 alone; activation (% of control), % at 5.6 µM; actives 0.91% (n = 190,000); AID 871, 2007;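 active means activation above the screen-wide mean of compound activation plus 3 SD, cut at about 130% in these data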;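 further: 0% = background luminescence of wells with medium and substrate only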
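Material: human U3A cells carrying STAT3-luciferase construct. Measured by: reporter luminescence signal. Timing: compound 1 h, then IL-6 6 h at 37 °C.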
APP 5'UTR act = activators of APP 5'UTR luciferase reporter, primary screen, SH-SY5Y cells; SH-SY5Y APP 5'UTR luciferase reporter, luminescence; zero percent = DMSO vehicle wells; activation, % at 2 µM; actives 1% (n = 190,000);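 active means activation above a set limit, based on mean plus 3 SD of controls, cut at about 140% in these data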
STAT1 act = STAT1 signaling activators, primary screen, cell-based, HTS, luciferase reporter; NIH 3T3 STAT1-luciferase reporter, IFN-gamma, luminescence; 100% = IFN-gamma alone, no compound; AID 932, 2007; actives 2.6% (n = 200,000); activation (% of control), % at 5.5 µM;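 active means activation above the screen-wide mean activation plus 3 SD, cut at about 130% in these data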;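 further: raw ratio to IFN-gamma control signal so 100% means no change and 0% no light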
STAT3 inh-2 = STAT3 reporter inhibitors, retest of hits, confirmation, U3A cells, luciferase, luminescence. shares compounds with STAT3 inh-1. IL-6 STAT3 luciferase reporter; cell line lacks STAT1. inhibition, % at 5.7 µM. actives 45% (n = 1,200). AID 1265, 2008;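 active means inhibition above the hit cutoff computed for the primary STAT3 screen, cut at about 44% in these data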;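 further: 0% = IL-6 plus DMSO and 100% = IL-6 plus nifuroxazide control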
NFkB inh STAT3ct = NF-kB reporter inhibitors in human cells, confirmation, counter-screen for STAT3 inhibitor project, cell-based, HEK293T, luciferase, TNF-alpha stimulus; shares compounds with STAT3 inh-1; TNF-alpha induced; inhibition, % at 5.7 µM; actives 36% (n = 1,200); AID 1308, 2008;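 active means inhibition above the mean of solvent-only control wells plus 3 SD, cutoff set per campaign, cut at about 13% in these data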;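 further: 0% = TNF-alpha with DMSO and 100% = TNF-alpha with MG high control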
STAT1 inh STAT3c = STAT1 reporter inhibitors, IFN-gamma induced, confirmation, counter-screen for STAT3 inhibitor project, cell-based, NIH 3T3, luciferase luminescence. shares compounds with STAT3 inh-1. NIH 3T3 STAT1-luciferase reporter. inhibition, % at 5.7 µM. actives 27% (n = 1,200). AID 1317, 2008;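 active means inhibition above the mean plus 3 SD of solvent-only control wells, limit set per screening run, cut at about 16% in these data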;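 further: 0% = DMSO with IFN-gamma and 100% = nifuroxazide control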
An asterisk follows results filed as active. Hits are enriched below; roughly 5.1% of the tested compounds scored in any of these assays.

Results for O=[N+]([O-])c1ccc(/C=N/Nc2ncc(-c3ccccc3)cn2)cc1 ?
NF-kB expr up: 1.2; STAT1 blocker: -3; STAT3 inh-1: 14; STAT3 activator: 90; APP 5'UTR act: 2; STAT1 act: 100

What do the screens show for `COc1cccc(N(C(=O)CCl)C(C(=O)NCCc2ccccc2)c2cccs2)c1` (stereo unspecified)?
NF-kB expr up: 0.12; STAT1 blocker: 18; STAT3 inh-1: 63*; STAT3 activator: 47; APP 5'UTR act: -4; STAT1 act: 84; STAT3 inh-2: 95*; NFkB inh STAT3ct: 22*; STAT1 inh STAT3c: 25*

Results for COc1ccc(N(C(=O)CCl)C(C(=O)NCCc2ccccc2)c2cccs2)cc1Cl (stereo unspecified) ?
NF-kB expr up: 0.13; STAT1 blocker: 19; STAT3 inh-1: 91*; STAT3 activator: 23; APP 5'UTR act: 2; STAT1 act: 83; STAT3 inh-2: 104*; NFkB inh STAT3ct: 2; STAT1 inh STAT3c: 20*

Results for O=c1[nH]c(N2CCOCC2)nc2c1CCCC2 ?
NF-kB expr up: 1.3; STAT1 blocker: 7; STAT3 inh-1: 97*; STAT3 activator: 21; APP 5'UTR act: 23; STAT1 act: 94; STAT3 inh-2: 2; NFkB inh STAT3ct: -7; STAT1 inh STAT3c: -6

Results for Cc1nc(-c2coc3cc(C)c(N=O)c(O)c3/c2=N\N)cs1 ?
NF-kB expr up: 1.1; STAT1 blocker: -4; STAT3 inh-1: 7; STAT3 activator: 102; APP 5'UTR act: -16; STAT1 act: 104

Results for O=C(CCn1cnnn1)Nc1ccccc1 ?
NF-kB expr up: 1.2; STAT1 blocker: -6; STAT3 inh-1: 6; STAT3 activator: 99; APP 5'UTR act: 16; STAT1 act: 104

How did O=C(Nc1ccc(SC(F)F)cc1)c1ccc2nccnc2c1 do in these assays?
NF-kB expr up: 1.6; STAT1 blocker: -17; STAT3 inh-1: 48*; STAT3 activator: 63; APP 5'UTR act: 72; STAT1 act: 116; STAT3 inh-2: 42; NFkB inh STAT3ct: -18; STAT1 inh STAT3c: -26

How did O=C(CCC1CCCN(C(=O)c2ccc3[nH]ccc3c2)C1)N1CCN(c2ccccn2)CC1 (stereo unspecified) do in these assays?
NF-kB expr up: 0.81; STAT1 blocker: 12; STAT3 inh-1: 10; STAT3 activator: 94; APP 5'UTR act: 6; STAT1 act: 88

How did CCCCNC(=O)N1CCc2ccccc2C1 do in these assays?
NF-kB expr up: 1.5; STAT1 blocker: -7; STAT3 inh-1: 2; STAT3 activator: 103; APP 5'UTR act: 9; STAT1 act: 106

How did COc1cc(OC)cc(C(=O)Nc2nc3ccc(S(C)(=O)=O)cc3s2)c1 do in these assays?
NF-kB expr up: 0.78; STAT1 blocker: -3; STAT3 inh-1: 14; STAT3 activator: 92; APP 5'UTR act: 37; STAT1 act: 103

How did O=C(CSc1ccc2ccccc2c1)Nc1ccncc1 do in these assays?
NF-kB expr up: 0.96; STAT1 blocker: 6; STAT3 inh-1: 50*; STAT3 activator: 61; APP 5'UTR act: 0; STAT1 act: 94; STAT3 inh-2: 45*; NFkB inh STAT3ct: -3; STAT1 inh STAT3c: -1

How did N#Cc1c(NC(=O)CSc2ncn[nH]2)sc2c1CCCCC2 do in these assays?
NF-kB expr up: 0.37; STAT1 blocker: 30; STAT3 inh-1: 71*; STAT3 activator: 44; APP 5'UTR act: -79; STAT1 act: 73; STAT3 inh-2: 68*; NFkB inh STAT3ct: 30*; STAT1 inh STAT3c: -1

Results for c1ccc(CCNc2ncnc3ccccc23)cc1 ?
NF-kB expr up: 2.5; STAT1 blocker: -3; STAT3 inh-1: 90*; STAT3 activator: 26; APP 5'UTR act: 89; STAT1 act: 100; STAT3 inh-2: 83*; NFkB inh STAT3ct: 23*; STAT1 inh STAT3c: -23

How did O=C(O)c1ccc(-n2cccn2)nc1 do in these assays?
NF-kB expr up: 1.5; STAT1 blocker: 0; STAT3 inh-1: 0; STAT3 activator: 107; APP 5'UTR act: 21; STAT1 act: 99

Results for O=c1cc(CSc2nnc(-c3cccs3)n2Cc2ccccc2)nc2sc3ccccc3n12 ?
NF-kB expr up: 0.55; STAT1 blocker: 23; STAT3 inh-1: 60*; STAT3 activator: 53; APP 5'UTR act: -5; STAT1 act: 79; STAT3 inh-2: 57*; NFkB inh STAT3ct: 12; STAT1 inh STAT3c: 23*

How did Cc1cc(-n2c(C)cc(C(=O)CSc3ncnc4ccccc34)c2C)no1 do in these assays?
NF-kB expr up: 1.1; STAT1 blocker: 18; STAT3 inh-1: 75*; STAT3 activator: 41; APP 5'UTR act: -4; STAT1 act: 83; STAT3 inh-2: 75*; NFkB inh STAT3ct: 25*; STAT1 inh STAT3c: 23*

What do the screens show for `COc1cccc(/C=N/Nc2nccnc2Cl)c1O`?
NF-kB expr up: 6.2*; STAT1 blocker: -4; STAT3 inh-1: 83*; STAT3 activator: 34; APP 5'UTR act: -51; STAT1 act: 102; STAT3 inh-2: 21; NFkB inh STAT3ct: 24*; STAT1 inh STAT3c: -8

What do the screens show for `CC1CCC2C(=O)N(c3ccccc3OC(=O)c3ccccc3)C(=O)C2C1` (stereo unspecified)?
NF-kB expr up: 1.2; STAT1 blocker: 5; STAT3 inh-1: 44*; STAT3 activator: 65; APP 5'UTR act: 8; STAT1 act: 96; STAT3 inh-2: 45*; NFkB inh STAT3ct: 2; STAT1 inh STAT3c: 3

How did O=C(Cc1ccc(Cl)cc1)Nc1ccncc1 do in these assays?
NF-kB expr up: 0.88; STAT1 blocker: 23; STAT3 inh-1: 52*; STAT3 activator: 58; APP 5'UTR act: -9; STAT1 act: 77; STAT3 inh-2: 55*; NFkB inh STAT3ct: 17*; STAT1 inh STAT3c: 21*

Results for COc1ccc(OC)c(Nc2nc(-c3sc(NC(=O)c4ccccc4)nc3C)cs2)c1 ?
NF-kB expr up: 0.94; STAT1 blocker: 8; STAT3 inh-1: 16; STAT3 activator: 95; APP 5'UTR act: -3; STAT1 act: 92

Source: PubChem
